# Compound activity from PubChem.
# SR-BI HDL uptake – inhibitors of SR-BI mediated HDL lipid uptake, primary screen, ldlA[mSR-BI] cells, fluorescence, single point | hit rate 0.96% among 320,000 | ldlA[mSR-BI] CHO cells, DiI-HDL uptake fluorescence, 3 h | inhibition, % at 12.5 µM;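 active = mean replicate inhibition of at least 70% and a set share of replicates each scoring 70 or more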;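 note: 0% = median of neutral control wells and 100% = median of positive control wells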
# ANO1 block – TMEM16A chloride channel inhibitors, primary screen, cell-based, HTS | Anoctamin-1 (Mus musculus), Q8BHY3 | HEK293 TMEM16A/YFP iodide influx fluorescence, ionomycin | normalized B-score (activity score, 25-100; higher = stronger inhibition) at 10 µM | hit rate 1.2% among 310,000;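 active = ratio plate-corrected score three or more library SD toward inhibition, starting fluorescence score within five deviations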;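 note: score derived from kinetic fluorescence span divided by baseline fluorescence per well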
# DNA FID counter – compounds displacing fluorescent DNA intercalator, primary screen, artefact control for HCV NS3 helicase inhibitor project, biochemical, FID fluorescence | DNA fluorescent intercalator displacement | inhibition, % at 7.9 µM | hit rate 0.17% among 290,000; in the data active = inhibition above about 37%;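 note: 0% = vehicle and 100% = reference compound; higher means more ethidium bromide displaced from hairpin DNA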
# ANO1 activ – TMEM16A chloride channel activators or potentiators, primary screen, cell-based, HTS; hit rate 0.3% among 340,000; HEK293 TMEM16A/YFP-H148Q/I152L, iodide quench fluorescence; active compounds read low; AID 623877, 2012; B-score at 10 µM; Anoctamin-1 (Mus musculus), Q8BHY3;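 active = fluorescence-ratio B-score plate-corrected deviation score at least 3 library SD below zero, with starting fluorescence score within 5 deviations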;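 note: channel opened by trigger with iodide after compound preincubation; score built on the fluorescence ratio of max minus min over baseline; more negative score means more quench and so TMEM16A activation or potentiation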
# SR-BI DiI-HDL act – activators of SR-BI mediated DiI-HDL uptake, primary screen, ldlA[mSR-BI] CHO cells, DiI fluorescence | 3 h; 100 = double the neutral-control signal | activation, % at 12.5 µM | hit rate 0.096% among 320,000;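 active = mean replicate activation of at least 60% and every replicate at or above 60%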;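 note: 0% = median plate neutral-control signal and 100% = twice that signal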
#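 Material – SR-BI-overexpressing, LDLR-lacking CHO cells · Medium – BSA-supplemented, HEPES-buffered Ham's F12, pH 7.4 · Doses – single concentration · Times – compound with DiI-HDL co-incubation, 3 h at 37 °C · Measured by – bottom-read fluorescence, 550/595 nm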
# Kir21 inh – inhibitors of mouse Kir2.1 inward-rectifier potassium channel; hit rate 0.85% among 310,000; HEK293-Kir2.1, FluxOR thallium flux fluorescence; active compounds read low; B-score at 10 µM; Inward rectifier potassium channel 2 (Mus musculus), P35561;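 active = fluorescence ratio B-score at or below minus 3 SD of library scores, with starting-brightness B-score within 2 SD, cut at about -4.2 in these data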;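 note: channel flux triggered by added potassium and thallium sulfate stimulus; B-score of peak minus minimum fluorescence over baseline after thallium stimulus; more negative B-score means stronger Kir2.1 block with less thallium influx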
# Target sequence (P35561 whole entry, looked up): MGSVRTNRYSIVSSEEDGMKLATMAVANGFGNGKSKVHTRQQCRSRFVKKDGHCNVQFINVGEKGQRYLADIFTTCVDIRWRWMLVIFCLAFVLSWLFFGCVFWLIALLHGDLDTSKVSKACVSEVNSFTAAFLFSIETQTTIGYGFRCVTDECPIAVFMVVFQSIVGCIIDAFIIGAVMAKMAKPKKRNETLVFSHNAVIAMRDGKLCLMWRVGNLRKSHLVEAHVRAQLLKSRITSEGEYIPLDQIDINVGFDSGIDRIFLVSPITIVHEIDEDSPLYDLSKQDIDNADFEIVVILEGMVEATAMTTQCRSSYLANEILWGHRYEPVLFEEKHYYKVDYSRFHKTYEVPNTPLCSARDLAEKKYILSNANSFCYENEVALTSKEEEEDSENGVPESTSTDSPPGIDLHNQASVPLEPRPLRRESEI
# Active calls of the source: *; i = inactive; . = not tested or not shown. Most compounds without a hit are left out; they make up all but 3% or so of the library.
SMILES,SR-BI HDL uptake,ANO1 block,DNA FID counter,ANO1 activ,SR-BI DiI-HDL act,Kir21 inh
O=C(CSc1nc2ccc(Cl)cc2[nH]1)NC1CCCC1,2,i,-10,i,-2,0.01
Cc1ccc(OCc2nc(C#N)c(NCc3ccco3)o2)cc1,-10,i,-15,i,10,0.76
CCCOc1ccc(C(=O)NNC(=S)NC(=O)c2cccs2)cc1,-5,100*,-41,i,5,-0.39
COc1ccccc1C(=O)COC(=O)c1cccc(-n2cnnn2)c1,16,.,.,i,-16,.
C/C(CCc1oc2ccccc2c1-c1ccc(C)o1)=N/O,33,i,-14,i,-33,-0.83
O=c1[nH]c(C2CCN(S(=O)(=O)c3ccc4c(c3)OCCO4)CC2)nc2c1nnn2Cc1ccc(F)cc1,-94,i,-37,i,94*,-1.1
Cc1ccc(-c2noc(C3CCCN(C(=O)c4ccccc4Br)C3)n2)cc1 (configuration not stated),-27,100*,-36,i,27,-1.3
O=C(CCCC(=O)Nc1cccc(Br)c1)N/N=C/c1cc([N+](=O)[O-])ccc1O,-7,i,0,i,7,-2.7
COc1ccccc1-n1cnnc1SCC(=O)N1CCOCC1,1,i,-7,i,-1,-0.06
COc1ccc(CNS(=O)(=O)NCc2ccccc2)cc1,-2,i,-5,i,2,-0.04
COc1cccc(/C=N/NC(=S)NC2CC3CC2C2C=CCC32)c1O (configuration not stated),51,i,-4,i,-51,0.36
OCCNCc1cc(Br)ccc1OCc1ccccc1,-51,i,24,i,51,0.02
O=C(Nc1cc(C(F)(F)F)ccc1N1CCOCC1)C1=NN(c2ccccc2)C(=O)CC1,3,i,-29,i,-3,0
CCOC(=O)c1ccc(N(CC2CO2)S(=O)(=O)c2ccc(C)cc2)cc1 (configuration not stated),-28,.,.,i,28,.
COc1ccc(-n2nc(C(=O)NCC(=O)Nc3cc(Cl)c(OC)cc3OC)c3ccccc3c2=O)cc1,84*,i,0,i,-84,-0.74
CC(CCc1ccccc1)NC(=O)COC(=O)c1cc(NS(=O)(=O)c2ccc(Cl)c([N+](=O)[O-])c2)ccc1O (configuration not stated),38,100*,-4,i,-38,0.78
Cc1cc(C)c(S(=O)(=O)N2CCCC(C(=O)NCc3ccccn3)C2)c(C)c1 (configuration not stated),-5,i,-27,i,5,-1.1
Cc1ccc(-c2nc(N/N=C/c3ccccc3[N+](=O)[O-])c3ccccc3n2)cc1,87*,i,2,i,-87,0.15
CC(C)n1cnc2c(N(C)c3ccccc3)nc(N(CCN(C)C)Cc3ccccc3)nc21,-39,i,.,i,39,-6.8*
CCN(CC)CCNC(=O)c1cc(-c2cccnc2)nc2ccc(S(=O)(=O)N3CCC(C)CC3)cc12,3,i,30,i,-3,-5.7*
Cc1nc(NC(=O)c2ccco2)sc1-c1csc(Nc2ccc(Cl)cc2)n1,84*,i,2,i,-84,0.35
COc1cc(C)c(S(=O)(=O)N2CCCC2)cc1C,-4,i,-9,i,4,0.89
O=C(N/N=C/c1ccc2nccnc2c1)c1ccncc1,-355,i,-2,i,355*,-0.15
COc1cccc(/C=N/NC(=O)CSc2nnc(C)n2-c2ccccc2)c1O,-15,i,-18,i,15,-0.92
CCN(CC(=O)Nc1ccc2c(c1)OCCO2)CC(=O)Nc1ccc(C)c([N+](=O)[O-])c1,0,.,.,i,0,.
SMILES,SR-BI HDL uptake,ANO1 block,DNA FID counter,ANO1 activ,SR-BI DiI-HDL act,Kir21 inh
C=C1C(=O)C=C2CN(C(=O)c3ccccc3)[C@@](Cc3ccc(F)cc3)(C(=O)OC)[C@@H]12,42,i,-16,i,-42,-4.5*
CC(=O)OCCNc1cc(Sc2nc3ccccc3[nH]2)c2nonc2c1[N+](=O)[O-],-3,i,13,i,3,-4.5*
Cc1ccc(-c2ccc(/C=N/NC(N)=S)o2)cc1,96*,i,-5,i,-96,-0.08
CC(=O)Nc1ccc2c(COC(=O)[C@@H](NS(=O)(=O)c3ccc(C)cc3)C(C)C)cc(=O)oc2c1,54,.,.,i,-54,.
CCCN1CCN(C2CCCCC2NS(=O)(=O)c2ccc(Cl)cc2)CC1 (configuration not stated),-4,i,13,i,4,-0.03
Cc1ccc(S(=O)(=O)N2CCOCC2)cc1C(=O)OCC(=O)N1CCc2ccccc2C1,76*,.,-29,i,-76,1.2
Cc1ccc(S(=O)(=O)Nc2ccccc2/C=N/c2nc3ccccc3n2C)cc1,-14,i,6,i,14,.
CCCOc1ccc(NC(=O)CCC(=O)NC(C)c2ccccc2)cc1 (configuration not stated),-11,i,-20,i,11,0.14
Cc1nn(CC(=O)NCCCN2CCC(N3CCCCC3)CC2)c(=O)c2cc(-c3ccccc3)nn12,-21,i,38*,i,21,-2.1
O=C(CN1CCN(Cc2ccccc2)CC1)Nc1cccc(Br)c1,.,i,3,i,.,-4.6*
O=C(NCCCOc1cccc(CN2CCCCC2)c1)c1ccc(Cl)c(Cl)c1,8,i,15,i,-8,-3
CSc1nnc(N2C(=O)C(O)=C(C(=O)c3ccco3)C2c2ccccc2)s1 (configuration not stated),-14,i,-27,-6.6*,14,-1.7
